Read-outs that look alike come from different tables or passages of the source. One block for each compound: values may come before it.
How the values were obtained:
[1] = Plasma pharmacokinetics in A375 tumor-bearing nude mice; assay type: in vivo, mouse; details: for AUC: AUC0–24 h
Summary of the method: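 Tumor-bearing nude mice got oral 5 or 10 mg/kg once, or 10 mg/kg daily for 7 days (tumors ≥600 mm3), as suspension in 1% Tween 80/PBS. Plasma came by cardiac exsanguination under isoflurane at 0.5–24 h (single) or 1–24 h after the last dose, n = 4. Acetonitrile/methanol extraction with analog internal standard. LC/MS/MS MRM, N-desmethyl m/z 445→287. Noncompartmental analysis; AUC by trapezoidal rule.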

A375 cell line = test: Anti-proliferative response in cells grown in culture; assay type: cell-based, human; details: data not shown
patients = details: ref [1], cited from earlier work
[2] = cited from earlier work; for AUC: AUC0–12 h
[3] = test system: A375 human melanoma xenograft tumors; test: Tumor apoptosis; assay type: in vivo, mouse; details: A375 xenograft tumor sections, versus vehicle
Summary of the method: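 A375 xenograft tumors from oral-dosed and vehicle nude mice were formalin-fixed and paraffin-embedded, then cut into 5 μm sections. Sections were stained by TUNEL (TMR red in situ cell death kit) for apoptosis and by H&E for necrotic area, then imaged by fluorescence microscopy.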

[4] = Tissue and tumor distribution in A375 tumor-bearing nude mice; assay type: in vivo, mouse; details: for P:TAUC: plasma to tissue AUC ratio
[5] = test system: tumor ERK phosphorylation (MEK1/2 inhibition); test: Inhibition of tumor ERK phosphorylation by western blot; assay type: in vivo, mouse; details: A375 tumor
Summary of the method: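 Male athymic BALB/c nude mice carrying s.c. rear-flank A375 xenografts (5 million cells in 4:1 serum-free RPMI:Matrigel), tumors ≥400 mm3, got one oral gavage of 5 or 10 mg/kg in 1% Tween 80/PBS. Four mice were killed per time point (0.5–24 h). Frozen tumor was sonicated in Triton/Tris pH 7.5 lysis buffer, then SDS-PAGE with pERK/ERK immunoblot. % inhibition = 100×(1 − treated pERK/ERK ÷ vehicle pERK/ERK).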

[6] = metabolite in mouse plasma, AZD6244 5 mg/kg single oral dose
[7] = metabolite in mouse plasma, AZD6244 10 mg/kg once daily 7 days, steady state
[8] = metabolite in mouse plasma, AZD6244 10 mg/kg single oral dose
[9] = mouse plasma, 5 mg/kg single oral dose
[10] = mouse plasma, 10 mg/kg oral once daily 7 days, steady state
[11] = mouse plasma, 10 mg/kg single oral dose
[12] = nude, mouse, plasma, po, 5 mg/kg
[13] = nude, mouse, plasma, po, 10 mg/kg
[14] = human plasma, 100 mg single dose, ref Adjei et al. [1]

AUC0–24 h [1, 6]: 3,597 ng/(mL h)
Cmax [1, 6]: 505 ng/mL
T1/2γ [1, 6]: 3.68 h
Tmax [1, 6]: 1.0 h
AUC0–24 h [1, 7]: 3,709 ng/(mL h)
Cmax [1, 7]: 554 ng/mL
T1/2γ [1, 7]: 2.37 h
Tmax [1, 7]: 1.0 h
AUC0–24 h [1, 8]: 4,993 ng/(mL h)
Cmax [1, 8]: 865 ng/mL
T1/2γ [1, 8]: 2.79 h
Tmax [1, 8]: 2.0 h
SMILES: O=C(NOCCO)c1cc2[nH]cnc2c(F)c1Nc1ccc(Br)cc1Cl [AZD6244-N-desmethyl]
potency of cellular growth inhibition in vitro relative to parent (A375 cell line): approximately twice the potency of the parent

T1/2γ [1, 9]: 2.81 h
AUC [1, 9]: 11,910 ng/(mL h)
T1/2γ [1, 10]: 2.29 h
AUC [1, 10]: 17,525 ng/(mL h)
T1/2γ [1, 11]: 2.62 h
AUC [1, 11]: 18,976 ng/(mL h)
CL/F [1, 12]: 6.67 mL/min/kg
Cmax [1, 12]: 2970 ng/mL
Tmax [1, 12]: 0.5 h
Vd/F [1, 12]: 1.7 L/kg
CL/F [1, 13]: 8.33 mL/min/kg
Cmax [1, 13]: 3350 ng/mL
Tmax [1, 13]: 2 h
Vd/F [1, 13]: 2 L/kg
AUC0–12 h ([4]; gut, 5 mg/kg, single dose): 5,008 ng/(g h)
AUC0–12 h ([4]; gut, 10 mg/kg, single dose): 6,845 ng/(g h)
AUC0–12 h ([4]; gut, 10 mg/kg, steady state): 2,278 ng/(g h)
AUC0–12 h ([4]; liver, 5 mg/kg, single dose): 4,356 ng/(g h)
Cmin ([4]; liver, 5 mg/kg, single dose): 299 ng/g
AUC0–12 h ([4]; liver, 10 mg/kg, single dose): 8,028 ng/(g h)
Cmin ([4]; liver, 10 mg/kg, single dose): 110 ng/g
AUC0–12 h ([4]; liver, 10 mg/kg, steady state): 6,781 ng/(g h)
Cmin ([4]; liver, 10 mg/kg, steady state): 100 ng/g
ratio of free drug in plasma to free drug in tissue (fB/fT) ([4]; mouse, single oral dose): 1.8
AUC0–12 h ([4]; muscle, 10 mg/kg, single dose): 667 ng·h/g
Cmin ([4]; muscle, 10 mg/kg, single dose): 896 ng/g
Cmin ([4]; muscle, 10 mg/kg, steady state): 1,649 ng/g
Cmax ([4]; nude, mouse, gut, po, 5 mg/kg, single dose): 1220 ng/g
Cmax ([4]; nude, mouse, gut, po, 10 mg/kg, single dose): 1930 ng/g
Cmax at 1 week ([4]; nude, mouse, gut, po, 10 mg/kg, steady state): 6780 ng/g
half-life ([4]; nude, mouse, gut, po, 10 mg/kg, t1/2, gut, single dose): 1 h
Tmax ([4]; nude, mouse, liver, lung, kidney, gut, muscle, skin, tumor, po, 10 mg/kg): 0.5 to 2 h
Cmax ([4]; nude, mouse, lung, po, 5 mg/kg, single dose): 206 ng/g
Cmax ([4]; nude, mouse, lung, po, 10 mg/kg, single dose): 327 ng/g
half-life ([4]; nude, mouse, lung, po, 10 mg/kg, t1/2, lung, single dose): 1 h
Cmax at 1 week ([4]; nude, mouse, muscle, po, 10 mg/kg, steady state): 2040 ng/g
Cmax ([4]; nude, mouse, skin, po, 5 mg/kg, single dose): 136 ng/g
Cmax ([4]; nude, mouse, skin, po, 10 mg/kg, single dose): 169 ng/g
Cmax ([4]; nude, mouse, tumor, po, 5 mg/kg, single dose): 501 ng/g
Cmax ([4]; nude, mouse, tumor, po, 10 mg/kg, single dose): 861 ng/g
Cmax ([4]; nude, mouse, tumor, po, 10 mg/kg, steady state): 487 ng/g
P:TAUC ([4]; gut, 5 mg/kg, single dose): 2.28
P:TAUC ([4]; gut, 10 mg/kg, single dose): 2.66
P:TAUC ([4]; gut, 10 mg/kg, steady state): 7.41
P:TAUC ([4]; liver, 5 mg/kg, single dose): 2.62
P:TAUC ([4]; liver, 10 mg/kg, single dose): 2.27
P:TAUC ([4]; liver, 10 mg/kg, steady state): 2.49
P:TAUC ([4]; lung, 5 mg/kg, single dose): 10.55
P:TAUC ([4]; lung, 10 mg/kg, single dose): 7.45
P:TAUC ([4]; muscle, 5 mg/kg, single dose): 14.06
P:TAUC ([4]; muscle, 10 mg/kg, single dose): 27.33
P:TAUC ([4]; muscle, 10 mg/kg, steady state): 18.16
P:TAUC ([4]; skin, 5 mg/kg, single dose): 14.25
P:TAUC ([4]; skin, 10 mg/kg, single dose): 16.56
P:TAUC ([4]; tumor, 5 mg/kg, single dose): 3.17
P:TAUC ([4]; tumor, 10 mg/kg, single dose): 3.82
P:TAUC ([4]; tumor, 10 mg/kg, steady state): 4.45
AUC0–12 h ([4]; skin, 5 mg/kg, single dose): 802 ng·h/g
AUC0–12 h ([4]; tumor, 5 mg/kg, single dose): 3,601 ng/(g h)
Cmin ([4]; tumor, 5 mg/kg, single dose): 44 ng/g
AUC0–12 h ([4]; tumor, 10 mg/kg, single dose): 4,776 ng/(g h)
Cmin ([4]; tumor, 10 mg/kg, single dose): 130 ng/g
Cmin ([4]; tumor, 10 mg/kg, steady state): 52 ng/g
SMILES: Cn1cnc2c(F)c(Nc3ccc(Br)cc3Cl)c(C(=O)NOCCO)cc21 [AZD6244]
patients with stable disease of five or more months (patients; 9 of 54 patients): 16%
tolerability (patients; most common toxicity skin rash, diarrhea, nausea and fatigue): well tolerated
human AUC ([2]; clinical exposure compared with mouse 10 mg/kg once daily, ref [1]): 10,012 ng/(mL h)
AUC [2, 14]: 3,124 ng/(mL h)
Cmax [2, 14]: 807 ng/mL
T1/2γ [2, 14]: 4.5 h
AUC ([2]; human plasma, 100 mg steady state, ref Adjei et al. [1]): 5,006 ng/(mL h)
AUC0–12 h ([2]; humans given 100 mg AZD6244 free-base suspension BID, ref [1]): 3,124 ng/(mL h)
AUC0–12 h ([2]; humans given 200 mg AZD6244 free-base suspension BID, ref [1]): 5,234 ng/(mL h)
apoptotic cells as measured by TUNEL [3]: slight increase in apoptotic cells as measured by TUNEL, this increase was not statistically significant
necrotic area [3]: no difference in necrotic area
peak inhibition of phosphorylated ERK ([5]; 5 mg/kg single dose): 72%
peak inhibition of phosphorylated ERK ([5]; 10 mg/kg single dose): 80%

From PMC4332869 (Cancer chemotherapy and pharmacology, 2010)
